The nature of this data set: Toxicity liver stage against HepG2, at 10uM. Type of data set: cell-based. The settings on record: human, HepG2-A16-CD81EGFP cells; read-out: INHIBITION
Also on record: test concentration 10 uM, cell line HepG2-A16-CD81EGFP. The procedure, abridged:
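Uninfected HepG2-A16-CD81EGFP cells, 3 × 10^3 per well, 1536-well, plated on prespotted compound at 10 μM final, parasite-free screening media added to match infected plates; puromycin 10 μM positive, DMSO 0.5% negative; run in parallel with 48 h PbLuc assay at 37 °C, 5% CO2; viability by CellTiter-Glo luminescence, normalized to controls.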
`CSc1ccc(C(=O)C2CCCN(C(=O)CCCn3cncn3)C2)cc1` (stereo not drawn): the cytotoxicity at 10 µM was determined as 6.26%.

Turning to `CSc1ccc(C(=O)C2CCCN(C(=O)CCn3cncn3)C2)cc1` (stereo not drawn), the cytotoxicity at 10 µM is -12.2%.

Consider `COc1cc(C)c2c(c1C)C[C@H]([C@H](C)C(=O)O)CC2`, for which the cytotoxicity at 10 µM was -0.95%.

For `O=C(NC[C@H]1C[C@@H]2CCN1C[C@@H]2CN1CCOCC1)Nc1ccccc1`, the cytotoxicity at 10 µM worked out at 5.96%.

For `COCC(=O)N[C@H](C)c1onc(-c2ccc(Cl)cc2)c1C(=O)O`, the cytotoxicity at 10 µM was -5.61%.

Take `COC(=O)[C@@H]1Cc2ncn(C)c2CN1S(=O)(=O)c1ccc(Cl)cc1`: the cytotoxicity at 10 µM was found to be 4.67%.

For the compound `N#Cc1ccc(CN2C[C@@H]3OCC(=O)N[C@@H]3C2)cc1`, the cytotoxicity at 10 µM was -3.01%.

As to `CCOC(=O)COC1CCN(C(C)=O)CC(=O)N(C)c2ccccc21` (stereo not drawn), the cytotoxicity at 10 µM was 7.45%.

For the compound `COCCNC(=O)c1cc(-n2cccc2)ccc1Cl`, the cytotoxicity at 10 µM was -3.45%.

For the compound `CC(C)[C@H](NC(=O)N1CCN(c2ccc(Cl)cc2)CC1)C(=O)NC1CC1`, the cytotoxicity at 10 µM is -7.39%.

Consider `CN1C(=O)C(C)(C)COc2cc(NS(=O)(=O)c3ccccc3F)ccc21`, for which the cytotoxicity at 10 µM is -5.08%.

Turning to `CCCS(=O)(=O)c1ccc(N2CCN(c3ccccn3)CC2)nn1`, the cytotoxicity at 10 µM is -82.5%.

As for `O=C(Nc1cccnc1)c1noc2c1CN(S(=O)(=O)C1CC1)CC2`, the cytotoxicity at 10 µM amounted to 7.06%.

Turning to `CS(=O)(=O)N1CCN(c2ccc3ccc(C(=O)NC4CC4)cn23)CC1`, the cytotoxicity at 10 µM was -0.39%.

`Cc1cccc(CN2C(=O)CCC23CCN(Cc2ccoc2)CC3)n1`: the cytotoxicity at 10 µM worked out at 2.82%.

Consider `CN1CCN(C[C@H]2OC[C@@H]3CCN(Cc4ccsc4)C[C@@H]32)CC1`, for which the cytotoxicity at 10 µM was -2.19%.

In the case of `CCN1C(=O)[C@]2(CC[C@@H]3CN(C(=O)Nc4ccc(F)cc4)C[C@@H]32)N=C1C`, the cytotoxicity at 10 µM worked out at 3.22%.

Take `O=C1CC(c2cccnc2)c2c(c(C(=O)O)cn2-c2ccccc2)N1` (stereo not drawn): the cytotoxicity at 10 µM stood at 9.92%.

Regarding `COCCN1CC[C@]2(CN(C(=O)c3cccs3)C[C@H]2C)C1=O`, the cytotoxicity at 10 µM came out at 3.47%.

On to `CO[C@H]1CO[C@@]2(CCCN(C(=O)C3=CCCCC3)C2)C1`, for which the cytotoxicity at 10 µM was -9.95%.

Turning to `CCN(C)c1ncnc2c1CCN(C(=O)c1ccno1)CC2`, the cytotoxicity at 10 µM was -10%.

For `CC(C)c1cc(C(=O)N2CCC3(CCc4ccccc4C(=O)N3)C2)on1` (stereo not drawn), the cytotoxicity at 10 µM amounted to 2.53%.

As to `Cn1cccc1CNCC1CCCn2cc(C(C)(C)C)nc21` (stereo not drawn), the cytotoxicity at 10 µM is -19.8%.

Turning to `CCN(C(=O)Cc1ccc(NCc2ncc[nH]2)cc1)c1ccccc1`, the cytotoxicity at 10 µM came to 6.43%.

`Cc1cc(C(NC(=O)CNS(C)(=O)=O)C(C)C)c(C)s1` (stereo not drawn): the cytotoxicity at 10 µM stood at 5.2%.

On to `CC(C)c1noc(CCC(=O)N2CCN(C)CC2c2ccccc2)n1` (stereo not drawn), for which the cytotoxicity at 10 µM was -5.3%.

Turning to `Cn1cc(N2CCC(NC(=O)c3c(F)cccc3Cl)C2=O)cn1` (stereo not drawn), the cytotoxicity at 10 µM stood at 0.91%.

`Cc1ccc(C(=O)N2CCCC(CNS(=O)(=O)C(C)C)C2)cc1` (stereo not drawn): the cytotoxicity at 10 µM is -1.42%.

Turning to `NC(=O)c1ccc(OCC(=O)NC2CCc3c(F)cccc32)cc1` (stereo not drawn), the cytotoxicity at 10 µM stood at 14.4%.

For `CC(C)(C)NS(=O)(=O)c1ccccc1CNCc1ccccc1`, the cytotoxicity at 10 µM was found to be 5.74%.

Take `CCN1CCN(C(=O)C(C)N2CCc3cncnc3C2)CC1` (stereo not drawn): the cytotoxicity at 10 µM was -10.9%.

In the case of `Cc1cc(SC(C)(C)C)ccc1NC(=O)CNC(N)=O`, the cytotoxicity at 10 µM was found to be 7.94%.

As to `CCCNC(=O)CCC(=O)N1CCC(c2n[nH]c(C3CC3)n2)CC1`, the cytotoxicity at 10 µM was -3.82%.

On to `CNC(=O)COc1cccc(CNCc2c(C)noc2C)c1`, for which the cytotoxicity at 10 µM is -10.3%.

Consider `COc1ccccc1OCC(=O)N1CCN(Cc2noc(C)n2)CC1`, for which the cytotoxicity at 10 µM was 3.82%.

Turning to `Cc1ccc(C2CSCCN2C(=O)c2ccsc2)o1` (stereo not drawn), the cytotoxicity at 10 µM is 1.68%.

On to `Cc1nc(CN2C[C@@H]3CN(C(=O)c4ccncc4)C[C@@H]3C2)cs1`, for which the cytotoxicity at 10 µM is -108%.

Take `COCC(=O)NCc1cc(=O)n2c(n1)CN(Cc1ccncc1)CCC2`: the cytotoxicity at 10 µM was -99.9%.

Regarding `CNC(=O)N1CC[C@@H]2CN(Cc3cccnc3)S(=O)(=O)[C@@H]2CC1`, the cytotoxicity at 10 µM turned out to be 4.4%.

Consider `O=C(O)C(c1ccc2c(c1)OCO2)N1CCC(O)(c2cccnc2)CC1` (stereo not drawn), for which the cytotoxicity at 10 µM stood at 19.7%.

With `CCCN1CCC(CC(=O)NCc2cc(C)nn2C)CC1`, the cytotoxicity at 10 µM was -12.4%.

For `CCc1ncc(C(=O)NCCN2CCNC2=O)cn1`, the cytotoxicity at 10 µM worked out at 0.069%.

Take `CCc1ccc(S(=O)(=O)N2CC[C@@](O)(CCOC)[C@H](C)C2)cc1`: the cytotoxicity at 10 µM is 6.8%.

With `CC(=O)CN1CCC2(CC1)c1ccccc1[C@@H](N1CCSCC1)[C@@H]2O`, the cytotoxicity at 10 µM was -27.1%.

On to `Cc1nc2ccc(C(=O)N3CCN(CCO)[C@@H]4CS(=O)(=O)C[C@@H]43)cc2o1`, for which the cytotoxicity at 10 µM is -1.32%.

Regarding `Cc1nc(N2CCCC2)nc(N2CCC(O)(C(=O)O)CC2)c1C`, the cytotoxicity at 10 µM was -5.62%.

For the compound `CN1CCN(C(=O)c2cccc(CN3CCOCC3)c2)CC1`, the cytotoxicity at 10 µM turned out to be 2.46%.

Turning to `CCS(=O)(=O)N1CCC(c2nnc(CN3CCCC3)n2C2CC2)CC1`, the cytotoxicity at 10 µM is 14.9%.

Consider `COc1ccc(C(=O)Nc2cc(CC(C)C)nn2C)cc1`, for which the cytotoxicity at 10 µM was -10.6%.

Regarding `Cc1cnn(C2CN(CC(=O)NCCc3ccsc3)C2)c1`, the cytotoxicity at 10 µM was -3.86%.

Turning to `Cc1nc(C2CCCN2Cc2ccc(S(=O)(=O)N(C)C)o2)no1` (stereo not drawn), the cytotoxicity at 10 µM is -2.53%.

As for `Cc1ccc(OCCN2CCN(Cc3cnn(CCO)c3)CC2)cc1`, the cytotoxicity at 10 µM was -2.4%.

Take `COc1cc(C(=O)NS(=O)(=O)c2cccc(C#N)c2)cc(OC)c1C`: the cytotoxicity at 10 µM is -5.02%.

Turning to `Cc1cnn(C2CCCN(C(=O)c3cn4ccccc4n3)C2)c1` (stereo not drawn), the cytotoxicity at 10 µM is -6.35%.

On to `CNC(=O)CCCNCc1c(C(C)C)nn(C)c1N(C)C`, for which the cytotoxicity at 10 µM is -12.7%.

In the case of `CCOc1ncccc1NC(=O)N1CCCCCC1`, the cytotoxicity at 10 µM is -6.36%.

Regarding `CC(=O)N(Cc1ncc(C(C)C)o1)C1CCN(Cc2ncc[nH]2)C1` (stereo not drawn), the cytotoxicity at 10 µM was -6.02%.

With `Cc1nc(C)n(C2CCCN(C(=O)c3ccc(NC4CC4)nc3)C2)n1` (stereo not drawn), the cytotoxicity at 10 µM is -3.36%.

Consider `CCc1nc(CN(CC(N)=O)C(C)C)cs1`, for which the cytotoxicity at 10 µM was -8.62%.

As to `CCc1n[nH]c(C2CN(C(=O)c3cnns3)CCO2)n1` (stereo not drawn), the cytotoxicity at 10 µM was -3.43%.

Turning to `Cc1cnn(CC2CCCN2C(=O)c2cccc(-n3cnnn3)c2)c1` (stereo not drawn), the cytotoxicity at 10 µM was -4.3%.

`COc1cccc(N2C(=O)CC3(CCNCC3)C2=O)c1`: the cytotoxicity at 10 µM was determined as 2.67%.

With `c1cncc(-c2noc(C3CN(Cc4cccs4)C3)n2)c1`, the cytotoxicity at 10 µM is -6.87%.

Take `Cn1cc(N2C(=O)CC[C@@H]3[C@H]2CCN3Cc2nccs2)cn1`: the cytotoxicity at 10 µM amounted to 8.62%.

Turning to `c1ccc(CO[C@H]2CC[C@H]3[C@H]2OCCN3Cc2nccs2)nc1`, the cytotoxicity at 10 µM turned out to be 5.83%.

As to `COCCN1C[C@@H]2[C@@H](OC)CCN(Cc3ccco3)[C@@H]2C1`, the cytotoxicity at 10 µM was 2.37%.

For `Cc1cnc(N2CC3(CCN(C(=O)c4cccnc4)C3)C2)nc1`, the cytotoxicity at 10 µM came out at 2.55%.

Turning to `O=C(CCn1cncn1)N1C[C@@H]2CC[C@H]1CN(Cc1ccncc1)C2`, the cytotoxicity at 10 µM was 9.53%.

The record behind these values is ChEMBL document CHEMBL4513216, “Probing the Open Global Health Chemical Diversity Library for Multistage-Active Starting Points for Next-Generation Antimalarials” (ACS Infect Dis, 2020).
